These molecules were tested against T1, Endothelin-1 receptor (Rattus norvegicus, UniProt P26684) (assay: Concentration required to inhibit 50% Et-1 binding to endothelin A receptor in rat A-10 cells.). Details: not given.
T1 sequence (P26684 whole entry): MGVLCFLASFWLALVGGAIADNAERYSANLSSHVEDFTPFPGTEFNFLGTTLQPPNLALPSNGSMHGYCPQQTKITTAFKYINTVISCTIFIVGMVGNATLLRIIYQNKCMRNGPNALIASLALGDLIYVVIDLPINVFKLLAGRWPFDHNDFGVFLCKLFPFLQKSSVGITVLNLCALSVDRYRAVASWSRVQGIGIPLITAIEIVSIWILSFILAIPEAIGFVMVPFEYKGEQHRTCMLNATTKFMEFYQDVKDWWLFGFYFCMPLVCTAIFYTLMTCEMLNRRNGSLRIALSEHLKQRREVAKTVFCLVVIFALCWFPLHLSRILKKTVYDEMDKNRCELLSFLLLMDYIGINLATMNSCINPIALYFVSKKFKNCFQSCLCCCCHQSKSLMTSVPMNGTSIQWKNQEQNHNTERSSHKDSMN
Type: cell-based, A10
Method in brief: (§1)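 Rat aortic smooth muscle A10 cells grown to confluence in DMEM with 10% FBS, harvested, and frozen. Nonspecific binding defined with 500 nM unlabeled ET-1. Bound ligand separated by vacuum filtration and gamma-counted. IC50 from curve fitting, usually in duplicate.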

SMILES | IC50 [µM]
O=C(O)/C(=C/c1cc(OCc2ccsc2)ccc1[N+](=O)[O-])c1ccccc1Cl | 1.3
N#Cc1ccc(OCc2ccsc2)cc1/C=C(/C(=O)O)c1ccc2c(c1)OCO2 | 0.2
Cc1ccccc1/C(=C\c1cc(OCc2ccsc2)ccc1C#N)CO | 0.3
O=C(O)/C(=C/c1cc(OCc2ccsc2)ccc1[N+](=O)[O-])c1ccccc1 | 0.5
O=C(O)/C(=C/c1cccc(OCc2ccccc2)c1)c1ccccc1 | 6
N#Cc1ccc(OCc2ccsc2)cc1/C=C(/CO)c1ccccc1 | 0.8
O=C(O)/C(=C/c1cc(OCc2ccsc2)ccc1Br)c1ccccc1 | 0.7
COc1cccc(/C(=C\c2cc(OCc3ccsc3)ccc2C#N)C(=O)O)c1 | 1.1
Cc1ccccc1/C(=C\c1cc(OCc2ccsc2)ccc1C#N)C(=O)O | 0.3
O=[N+]([O-])c1ccc(OCc2ccsc2)cc1/C=C(/CO)c1ccccc1 | 1.4
OC/C(=C/c1cc(OCc2ccsc2)ccc1Br)c1ccccc1 | 2.1
O=C(O)CCC(Oc1cccc(OCc2ccccc2)c1)c1ccccc1 (stereo not given) | 2
N#Cc1ccc(OCc2ccsc2)cc1/C=C(/C(=O)O)c1ccccc1Cl | 0.2
N#Cc1ccc(OCc2ccc3c(c2)OCO3)cc1/C=C(/C(=O)O)c1ccccc1 | 1.3
N#Cc1ccc(OCc2ccsc2)cc1/C=C(/CCC(=O)O)c1ccccc1 | 0.7
O=[N+]([O-])c1ccc(OCc2ccsc2)cc1/C=C(/CO)c1ccccc1Cl | 0.4
O=C(O)/C(=C/c1cc(OCc2ccccc2)ccc1[N+](=O)[O-])c1ccccc1 | 0.6
O=C(O)CC/C(=C/c1cccc(OCc2ccccc2)c1)c1ccccc1 | 5.3
N#Cc1ccc(OCc2cccnc2)cc1/C=C(/C(=O)O)c1ccccc1 | 0.15
O=C(O)/C(=C/c1cc(OCc2ccsc2)ccc1[N+](=O)[O-])c1ccccc1F | 0.6
O=C(O)/C(=C/c1cc(OCc2ccsc2)ccc1[N+](=O)[O-])c1c(F)cccc1Cl | 2

The molecules below were run against T2, Endothelin-1 receptor (Rattus norvegicus) (UniProt P26684) (assay: Concentration required to inhibit 50% Et-1 binding to Endothelin A receptor in rat A-10 cells.). Details: A10; concentration not given here.
T2 sequence (whole entry): T1 sequence (P26684 whole entry)
Type: cell-based
Set-up: concentration or dose not given beside the values
Method in brief: as §1

SMILES | inhibition [%]
COc1ccc(/C(=C\c2cc(OCc3ccsc3)ccc2C#N)C(=O)O)cc1 | < 20
COC/C(=C/c1cc(OCc2ccsc2)ccc1C#N)c1ccccc1C | < 20
Nc1ccc(OCc2ccsc2)cc1/C=C(/C(=O)O)c1ccccc1F | < 20
COc1ccc(C#N)c(/C=C(/C(=O)O)c2ccccc2)c1 | < 20

Reference: ChEMBL document CHEMBL1131033, “Selective endothelin A receptor antagonists. 4. Discovery and structure-activity relationships of stilbene acid and alcohol derivatives” (J Med Chem, 1998)
